Rows were chosen to be rich in hits. Some 1.9% of all compounds tested hit in one or more screens of this group.
NadD inh = NadD (S. aureus) enzyme inhibition | inhibition, % at 20 µM | purified NadD enzyme, colorimetric absorbance read-out | AID 602399 | hit rate 0.78% among 360,000; in the data active means inhibition above about 26%
XiGFP reactiv = reactivates the inactive X chromosome in mouse fibroblasts | XiGFP mouse fibroblasts, % GFP-positive cells imaging, 3 d; cells co-treated with 5-aza-dC sensitizer; scaled so ellipticine positive control = 100% | activation, % at 7.58 µM | hit rate 0.055% among 360,000;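 active means mean normalized replicate activation at least 10% and every replicate at or above 10%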
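Schedule: 3 d treatment, 15 min room-temperature fixation; system: 68-5-11 XiGFP fibroblast line; buffer or medium: DMEM plus 5-aza-dC sensitizer; control set: ellipticine 6 µM positive control; compound: one concentration, pinned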
Rin1-Abl PPI inh = blocks binding of human Rin1 to Abl; P00519+Q13671; TR-FRET Rin1/Abl binding, biochemical; inhibition, % at 7.35 µM; hit rate 0.4% among 360,000; AID 588664; in the data active means inhibition above about 5%, passing the limit was not always enough
ABHD5 PLIN5 PPI = ABHD5-PLIN5 protein interaction inhibition. Split G. princeps luciferase complementation, luminescence, 4 h. hit rate 0.78% among 360,000. inhibition, % at 4 µM. AID 602281;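 active means inhibition above the mean inhibition across every tested compound plus 3 SD, cut at about 22% in these data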
Target sequence (Q00G26 whole entry, looked up): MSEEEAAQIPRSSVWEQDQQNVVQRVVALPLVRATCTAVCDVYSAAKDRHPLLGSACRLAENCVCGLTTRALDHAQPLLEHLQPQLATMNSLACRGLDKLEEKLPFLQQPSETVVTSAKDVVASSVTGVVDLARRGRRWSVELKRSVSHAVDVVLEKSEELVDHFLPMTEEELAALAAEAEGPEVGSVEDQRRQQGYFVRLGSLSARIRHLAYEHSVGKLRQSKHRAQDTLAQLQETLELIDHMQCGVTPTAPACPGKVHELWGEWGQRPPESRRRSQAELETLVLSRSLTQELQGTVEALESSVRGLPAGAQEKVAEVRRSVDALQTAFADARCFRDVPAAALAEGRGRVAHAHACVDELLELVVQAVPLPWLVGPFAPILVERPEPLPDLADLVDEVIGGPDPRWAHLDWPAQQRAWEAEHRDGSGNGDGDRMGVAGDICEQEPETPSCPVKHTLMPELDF
Target sequence (Q8WTS1 whole entry, looked up): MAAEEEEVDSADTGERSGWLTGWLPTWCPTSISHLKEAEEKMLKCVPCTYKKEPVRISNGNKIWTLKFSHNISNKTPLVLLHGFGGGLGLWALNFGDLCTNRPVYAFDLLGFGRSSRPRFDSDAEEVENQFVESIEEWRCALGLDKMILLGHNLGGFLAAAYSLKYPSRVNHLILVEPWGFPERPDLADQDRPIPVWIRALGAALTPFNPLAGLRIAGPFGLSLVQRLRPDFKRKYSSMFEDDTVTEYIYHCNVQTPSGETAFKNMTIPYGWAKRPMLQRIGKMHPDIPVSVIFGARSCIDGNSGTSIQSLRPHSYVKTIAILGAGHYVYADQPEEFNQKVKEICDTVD
Rpn11 inh = Rpn11 (human) deubiquitinase inhibition. inhibition, % at 20 µM. AID 588493. hit rate 0.59% among 360,000. O00487. human 26S proteasome, Ub4-pepOG fluorescence polarization; 20S core pre-blocked with epoxomicin;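 active means inhibition at 20 µM, scaled to each plate's controls, above about 33%, limit read from the data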
Hits are given with their value; – = inactive; · = no result given; ! = not active in a repeat.

SMILES	NadD inh	XiGFP reactiv	Rin1-Abl PPI inh	ABHD5 PLIN5 PPI	Rpn11 inh
Cc1coc2c1C(=O)C(=O)c1c-2ccc2c(C)cccc12	34	·	–	–	–
Cc1ccc(C)c(S(=O)(=O)/N=C2\C=C(NS(=O)(=O)c3ccccc3)C(=O)c3ccccc32)c1	29	–	–	–	–
CCOc1ccc(C(=O)CC(C(=O)O)N2CCN(Cc3ccccc3)CC2)cc1 (stereo not drawn)	–	·	–	95.3	–
CC(=O)Nc1cccc2c1O[C@@H](CN(C)C(C)=O)[C@H](C)CN(C)C2=O	·	–	·	·	·
CCCC#Cc1ccc2c(c1)O[C@@H](CN(C)C(=O)Nc1ccccc1F)[C@H](C)CN([C@H](C)CO)S2(=O)=O	·	–	·	·	·
CC(C)c1ccc2[nH]c(O)c(N=NC(=O)c3cccc(S(=O)(=O)Nc4ccccc4Cl)c3)c2c1	38	–	–	–	–
C#CC(=O)CC1(CN(Cc2ccccc2)C(=O)OC(C)(C)C)CCCCC1	–	–	–	–	40
O=C(C1CC1)N1CC2(C1)[C@@H](c1ccccc1)[C@@H](CO)N2CC1CCCC1	·	–	·	·	·
CC(C)C#Cc1ccc2c(c1)O[C@H](CN(C)C(=O)C1CCC1)[C@@H](C)CN([C@H](C)CO)S2(=O)=O	·	–	·	·	·
COCC(=O)N1[C@H](C(=O)Nc2ccccc2)[C@@H](CO)[C@@H]2Cn3c(ccc(-c4ccccc4)c3=O)[C@@H]21	·	–	·	·	·
COC(=O)CSc1nnc([C@H](Cc2ccccc2)NC(=O)OC(C)(C)C)o1	–	·	–	–	–
COc1ccc(S(=O)(=O)N(Cc2ccccc2)c2ccccc2C(=O)Nc2ccccc2C(=O)NCc2ccco2)cc1	–	–	–	–	–
O=C(/C=C/c1ccc2c(c1)OCO2)c1ccc(F)cc1	–	–	–	22	–
O=C1C(Cc2ccccc2)Nc2ncnc(N3CCCCC3)c2N1Cc1ccc(Cl)cc1 (stereo not drawn)	36	·	–	–	–
Fc1cccc(C[n+]2csc3ccccc32)c1	–	·	–	36	–
CS(=O)(=O)N1CC2C(c3ccc(Br)cc3)C(C1)N2CC(F)(F)F (stereo not drawn)	·	–	·	·	·
Cc1cc(N=Nc2ccc(C)c(N=Nc3cc(C)c(N)cc3N)c2)c(N)cc1N	30	–	–	–	–
COC(=O)/C=C1\SC(=NC(=O)c2ccc(-c3ccccc3)cc2)NC1=O	31	–	–	–	–
COc1ccc2c3c([nH]c2c1)[C@H](CO)N(Cc1ccccc1)CC31CCN(C(=O)c2cccnc2)CC1	·	–	·	·	·
CCOC(=O)c1c(NC(=O)C(=O)N/N=C/c2ccc(O)c(OC)c2)sc2c1CCCCC2	32	–	–	–	–
CCCCN(C)CC(O)Cn1cc(/C=C/C(=O)c2ccc(C)cc2)c2ccccc21 (stereo not drawn)	–	–	–	–	45.5
O=C(C1CCCC1)N1CC2(C1)[C@H](c1ccccc1)[C@@H](CO)N2C(=O)c1cccnc1	·	–	·	·	·
Cc1ccccc1NC(=O)CN1C(=O)S/C(=C\c2ccc(-c3cc(C(=O)O)ccc3C)o2)C1=O	41	40	–	–	–
COc1cc(/C=C2\SC(=Nc3ccc(Cl)c(C(=O)O)c3)NC2=O)c(Br)c(Br)c1O	69.6	–	–	–	·
CNC(=O)c1nnsc1S(=O)(=O)c1ccc(Cl)cc1	–	–	–	74	–
SMILES	NadD inh	XiGFP reactiv	Rin1-Abl PPI inh	ABHD5 PLIN5 PPI	Rpn11 inh
COc1ccc2c3c([nH]c2c1)[C@@H](CO)N(C(=O)c1cccc(F)c1)CC31CN(S(=O)(=O)c2cccs2)C1	·	–	·	·	·
CCOC(=O)N1CCN(S(=O)(=O)/C=C/c2ccccc2)CC1	–	·	–	–	–
Cn1c(=O)n(Cc2ccccc2Cl)c2ccccc21	–	–	–	–	–
O=S(=O)(O)c1cc(O)c2c(O)c(N=Nc3cc(Cl)ccc3O)c(S(=O)(=O)O)cc2c1	–	·	11	24	–
CCC1(c2ccccc2)NC(=O)N(CC(=O)Nc2ccc3c(c2)CCC3)C1=O (stereo not drawn)	–	–	–	–	–
O=C(O)C1Nc2c(O)cc(Cl)c([N+](=O)[O-])c2C2C=CCC12 (stereo not drawn)	63.3	–	14.3	–	–
Cc1nonc1NC(=O)CSc1nc2c(C)cccc2cc1C#N	–	65	–	–	–
COCC(=O)N1[C@@H](CO)[C@@H](c2ccccc2)C12CN(Cc1cccc(OC)c1)C2	·	–	·	·	·
CC(C)C[C@H]1CNC(=S)N1C[C@H]1CCCN1C[C@H](Cc1ccccc1)N1C[C@H](CC(C)C)N(CCc2ccccc2)C1=S	–	–	–	–	–
C[C@@H]1CCCCO[C@H](CN(C)C(=O)NC2CCCCC2)[C@H](C)CN([C@H](C)CO)C(=O)c2cc(NC(=O)Cc3ccccc3)ccc2O1	·	–	·	·	·
C=CC(=O)Nc1cccc(Nc2nc(N[C@H]3CC[C@H](N(C)C)CC3)nc3c2ncn3C(C)C)c1	–	·	–	–	68.0
COc1ccc2c3c([nH]c2c1)[C@H](CO)NCC31CCN(C(=O)Cc2ccccc2)CC1	·	–	·	·	·
CSc1nc(N(CCO)CCO)c2sc3nc(-c4ccco4)c4c(c3c2n1)CCC4	80	·	–	22	·
O=C(NCC1CC1)[C@@H]1N[C@@H]2c3ccc(C4=CCCCC4)c(=O)n3C[C@@H]2[C@H]1CO	·	–	·	·	·
O=c1oc2ccc3ccccc3c2cc1-c1nnc(-c2ccccc2)o1	–	·	–	–	–
O=c1c2sc3nc(N4CCOCC4)c4c(c3c2ncn1-c1ccccc1)CCCC4	–	–	–	–	–
COc1ccc(S(=O)(=O)Nc2cccc3c2O[C@@H](CN(C)C(=O)NC2CCCCC2)[C@@H](C)CN([C@@H](C)CO)C3=O)cc1	·	–	·	·	·
CC=Cc1ccc2n(c1=O)C[C@H]1[C@H](CO)[C@@H](C(=O)NCc3ccccc3)[C@@H]2N1Cc1ccccc1OC (mixture of isomers)	·	–	·	·	·
CO[C@@H]1CN(C)C(=O)c2cc(NC(C)=O)ccc2OC[C@@H](C)N(C(=O)c2ccccn2)C[C@@H]1C	·	–	·	·	·
Cc1ccc(C)c(-c2cc(C(=O)Nc3sc(C)c(C)c3C(N)=O)c3ccccc3n2)c1	34.7	·	–	–	–
CN(C)c1ccc(/C=N/N=C2/NC(=O)/C(=C/c3ccc([N+](=O)[O-])cc3)S2)cc1	50	·	–	–	–
CO[C@H]1CN(C)C(=O)c2ccc(NS(C)(=O)=O)cc2OC[C@H](C)NC[C@@H]1C	·	–	·	·	·
O=C(CSc1nc2nn(-c3ccccc3)c(=O)c-2c2n1CCCCC2)c1ccc(O)c(O)c1	57.3	·	16.1	–	–
C[C@@H]1CN([C@H](C)CO)C(=O)c2cccc(NC(=O)Nc3ccc(F)cc3)c2O[C@@H]1CN(C)Cc1ccc(C(=O)Nc2ccccc2N)cc1	·	–	·	·	·
C[C@H](CO)N1C[C@H](C)[C@H](CN(C)CC2CC2)OCCCC[C@H](C)Oc2ccc(NC(=O)Nc3ccc(C(F)(F)F)cc3)cc2C1=O	·	–	·	·	·
CCOC(=O)c1sc(NC(=O)c2cc(-c3ccccc3)nc3ccccc23)c(C#N)c1C	38.5	·	–	–	–
COc1ccc(Cl)c(Cn2c(NCc3ccco3)nc3c2c(=O)n(C)c(=O)n3C)c1	–	·	11	–	–
